Experimental data from ChEMBL document CHEMBL1133567, “5-Azidoimidacloprid and an acyclic analogue as candidate photoaffinity probes for mammalian and insect nicotinic acetylcholine receptors” (J Med Chem, 2000).

Tests used:
[1] = Binding affinity for nAChR with [3H]nicotine in rat brain; format: tissue-based
Method in brief: (§1)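 Competition with 5 nM [3H](-)-nicotine against varied inhibitor concentrations, using 400 µg protein from rat brain membranes or 100 µg protein from recombinant rat α4β2 membranes. Incubation 30 min at 22 °C in Tris-HCl pH 7.4 buffer with NaCl, KCl, CaCl2, MgSO4, EDTA. Stopped by filtration through polyethylenimine-soaked GF/B filters. Nonspecific binding with 5 µM (-)-nicotine.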

[2] = target: Nicotinic acetylcholine receptor; experiment: Binding affinity for nAChR with [3H]imidacloprid in Drosophila; format: protein-complex assay, Drosophila melanogaster
[3] = target: Nicotinic acetylcholine receptor; experiment: Binding affinity for nAChR with [3H]imidacloprid in Myzus persicae; format: protein-complex assay
[4] = target: Neuronal acetylcholine receptor subunit alpha-4 (Rattus norvegicus, UniProt P09483+P12390); experiment: Binding affinity for nAChR with [3H]-nicotine in rat alpha4 beta2 membranes; format: cell membranes; method in brief: as §1
Sequence of Neuronal acetylcholine receptor subunit alpha-4 (P09483 whole entry, one chain of several): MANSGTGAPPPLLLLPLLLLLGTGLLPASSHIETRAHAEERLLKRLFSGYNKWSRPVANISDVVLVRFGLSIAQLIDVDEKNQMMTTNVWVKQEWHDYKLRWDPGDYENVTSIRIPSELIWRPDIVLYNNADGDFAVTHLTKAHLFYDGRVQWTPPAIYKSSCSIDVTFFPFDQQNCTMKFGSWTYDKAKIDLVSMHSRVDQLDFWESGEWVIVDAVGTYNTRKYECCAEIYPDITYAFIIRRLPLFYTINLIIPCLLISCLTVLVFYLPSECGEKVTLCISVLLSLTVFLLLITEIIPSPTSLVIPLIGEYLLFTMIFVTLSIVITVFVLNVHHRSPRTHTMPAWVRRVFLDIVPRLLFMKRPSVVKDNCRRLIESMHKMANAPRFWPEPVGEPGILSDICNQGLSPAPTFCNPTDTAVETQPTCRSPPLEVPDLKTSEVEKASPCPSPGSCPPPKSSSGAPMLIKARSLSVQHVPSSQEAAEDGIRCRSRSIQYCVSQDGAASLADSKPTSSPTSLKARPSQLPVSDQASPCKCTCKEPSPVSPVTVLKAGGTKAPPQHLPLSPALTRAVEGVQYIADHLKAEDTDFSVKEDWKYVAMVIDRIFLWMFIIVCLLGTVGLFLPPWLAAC

With `C/N=C(\NCc1ccc(Cl)nc1)N[N+](=O)[O-]` the Ki [1] was 3.5 µM, the Ki [2] was 0.01 µM and the Ki [3] was 0.012 µM.

`C/N=C(\NCc1cnc(Cl)c(N=[N+]=[N-])c1)N[N+](=O)[O-]` gave a Ki [1] of 0.044 µM, a Ki [2] of 0.013 µM and a Ki [3] of 0.0045 µM.

`[N-]=[N+]=Nc1cc(CN2CCNC2=N[N+](=O)[O-])cnc1Cl` [5-AZIDOIMIDACLOPRID] gave a Ki [1] of 0.044 µM, a Ki [2] of 0.015 µM and a Ki [4] of 0.0044 µM. The Ki [3] was 0.001 µM.

`O=[N+]([O-])NC1=NCCN1Cc1ccc(Cl)nc1` [IMIDACLOPRID] gave a Ki [1] of 0.29 µM, a Ki [2] of 0.0021 µM and a Ki [4] of 0.05 µM. For the same compound, the Ki [3] was 0.0019 µM.
